# Laboratory results taken from ChEMBL document CHEMBL5370680, “Design and Biological Evaluation of Piperazine-Bearing Nitrobenzamide Hypoxia/GDEPT Prodrugs: The Discovery of CP-506” (ACS Med Chem Lett, 2023).
# What was measured:
# [1] = tested on: NCI-H1299; assay: Antiproliferative activity against human NCI-H1299 cells expressing AKR1C3 assessed as cell growth inhibition measured after 4 hrs; assay type: functional, cell-based; settings: NCI-H1299, 4 h
# Procedure, shortened: (§1)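 Monolayer antiproliferative assay using wild-type cells and isogenic lines transfected with AKR1C3 or E. coli NfsA. Cells exposed to prodrug for 4 h, then regrown for 5 days. IC50 is 50% growth inhibition versus untreated controls. Mean values reported, CV <20%.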
# [2] = Selectivity ratio of IC50 for antiproliferative activity against wild type human NCI-H1299 cells to IC50 for antiproliferative activity against human NCI-H1299 cells expressing AKR1C3; assay type: functional; settings: time 4 hrs
# Procedure, shortened: (§2)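 Ratio of mean IC50 in non-transfected wild-type cells to mean IC50 in the AKR1C3- or NfsA_Ec-transfected line. IC50 is from a 4 h prodrug exposure and 5 days' regrowth.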
# [3] = Selectivity ratio of IC50 for antiproliferative activity against wild type human HCT-116 cells to IC50 for antiproliferative activity against human HCT-116 cells expressing NfsA of Escherichia coli; assay type: functional; settings: time 4 hrs; procedure, shortened: as §2
# [4] = tested on: HCT-116; assay: Antiproliferative activity against wild type human HCT-116 cells assessed as cell growth inhibition measured after 4 hrs; assay type: functional, cell-based; settings: HCT-116, 4 h; procedure, shortened: as §1
# [5] = tested on: NCI-H1299; assay: Antiproliferative activity against wild type human NCI-H1299 cells assessed as cell growth inhibition measured after 4 hrs; assay type: functional, cell-based; settings: NCI-H1299, 4 h; procedure, shortened: as §1
# [6] = tested on: HCT-116; assay: Antiproliferative activity against human HCT-116 cells expressing AKR1C3 assessed as cell growth inhibition measured after 4 hrs; assay type: functional, cell-based; settings: HCT-116, 4 h; procedure, shortened: as §1
# [7] = tested on: NCI-H1299; assay: Antiproliferative activity against human NCI-H1299 cells expressing NfsA of Escherichia coli assessed as cell growth inhibition measured after 4 hrs; assay type: functional; settings: NCI-H1299, 4 h; procedure, shortened: as §1
# [8] = tested on: HCT-116; assay: Antiproliferative activity against human HCT-116 cells expressing NfsA of Escherichia coli assessed as cell growth inhibition measured after 4 hrs; assay type: functional; settings: HCT-116, 4 h; procedure, shortened: as §1
# [9] = Selectivity ratio of IC50 for antiproliferative activity against wild type human HCT-116 cells to IC50 for antiproliferative activity against human HCT-116 cells expressing AKR1C3; assay type: functional; settings: time 4 hrs; procedure, shortened: as §2
# [10] = Octanol/water partition coefficient, log D of the compound at pH 7.4; assay type: physicochemical
# Procedure, shortened: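 Octanol–water partition coefficient by shake-flask method at pH 7.4.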
# [11] = Selectivity ratio of IC50 for antiproliferative activity against wild type human NCI-H1299 cells to IC50 for antiproliferative activity against human NCI-H1299 cells expressing NfsA of Escherichia coli; assay type: functional; settings: time 4 hrs; procedure, shortened: as §2
# [12] = tested on: HCT-116; assay: Antiproliferative activity against human HCT-116 cells in three-dimensional cell culture multicellular layer expressing NfsA of Escherichia coli assessed as fold change in plating efficiency at 10 uM; assay type: functional
# Procedure, shortened: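 Mixed MCLs of wild-type HCT116 with 3% NfsA_Ec-expressing cells, against 100% wild-type MCLs, exposed to 10 μM prodrug. Clonogenic plating efficiency measured. Fold change is the plating-efficiency ratio between wild-type and transfected MCLs. ≥3 independent experiments.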
# [13] = tested on: HCT-116; assay: Antiproliferative activity against human HCT-116 cells in three-dimensional cell culture multicellular layer expressing AKR1C3 assessed as fold change in plating efficiency at 10 uM; assay type: functional
# Procedure, shortened: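 100% AKR1C3-expressing HCT116 MCLs, against wild-type HCT116 MCLs, exposed to 10 μM prodrug. Clonogenic plating efficiency measured. Fold change is the plating-efficiency ratio between wild-type and transfected MCLs. ≥3 independent experiments.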
# [14] = (§3) Selectivity ratio of IC50 for antiproliferative activity against human SiHa cells assessed as inhibition of cell growth under aerobic condition to IC50 for antiproliferative activity against human SiHa cells assessed as inhibition of cell growth under anoxic condition; assay type: functional
# Procedure, shortened: (§4)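 Hypoxic cytotoxicity ratio is aerobic IC50 divided by anoxic IC50. Each IC50 comes from a 4 h drug exposure under aerobic or anoxic conditions, followed by 5 days' aerobic regrowth, relative to untreated controls.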
# [15] = tested on: SiHa; assay: Antiproliferative activity against human SiHa cells assessed as inhibition of cell growth incubated for 4 hrs under aerobic condition and measured after 5 days regrowth under aerobic condition; assay type: functional, cell-based
# Procedure, shortened: (§5)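 Low-density monolayer antiproliferative assay. Cells exposed to prodrug for 4 h under aerobic or anoxic conditions, then regrown aerobically for 5 days. IC50 is the concentration giving 50% growth inhibition versus untreated controls. Mean values reported, CV <20%.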
# [16] = tested on: HCT-116; assay: Antiproliferative activity against human HCT-116 cells assessed as inhibition of cell growth incubated for 4 hrs under anoxic condition and measured after 5 days regrowth under aerobic condition; assay type: functional, cell-based; procedure, shortened: as §5
# [17] = tested on: SiHa; assay: Antiproliferative activity against human SiHa cells assessed as inhibition of cell growth incubated for 4 hrs under anoxic condition and measured after 5 days regrowth under aerobic condition; assay type: functional, cell-based; procedure, shortened: as §5
# [18] = tested on: HCT-116; assay: Antiproliferative activity against human HCT-116 cells in three-dimensional cell culture multicellular layers assessed as log cell killing under anoxic condition at 100 uM; assay type: functional
# Procedure, shortened: (§6)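 HCT116 three-dimensional multicellular layers exposed to 100 μM prodrug under aerobic or anoxic conditions. Clonogenic survivors per MCL counted. Log cell kill = log CS(control) − log CS(treated). Mean of ≥3 independent experiments.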
# [19] = as §3, with “HCT-116” for “SiHa”, “cells overexpressing cytochrome P450 oxidoreductase” for “cells”; assay type: functional; procedure, shortened: as §4
# [20] = Selectivity ratio of IC50 for antiproliferative activity against human HCT-116 cells assessed as inhibition of cell growth under aerobic condition to IC50 for antiproliferative activity against human HCT-116 cells assessed as inhibition of cell growth under anoxic condition; assay type: functional; procedure, shortened: as §4
# [21] = tested on: HCT-116; assay: Antiproliferative activity against human HCT-116 cells assessed as inhibition of cell growth incubated for 4 hrs under aerobic condition and measured after 5 days regrowth under aerobic condition; assay type: functional, cell-based; procedure, shortened: as §5
# [22] = tested on: HCT-116; assay: Antiproliferative activity against human HCT-116 cells in three-dimensional cell culture multicellular layers assessed as log cell killing under aerobic condition at 100 uM; assay type: functional; procedure, shortened: as §6
# [23] = tested on: HCT-116; assay: Antiproliferative activity against human HCT-116 cells overexpressing cytochrome P450 oxidoreductase assessed as inhibition of cell growth incubated for 4 hrs under aerobic condition and measured after 5 days regrowth under aerobic condition; assay type: functional, cell-based; procedure, shortened: as §5
# [24] = tested on: HCT-116; assay: Antiproliferative activity against human HCT-116 cells overexpressing cytochrome P450 oxidoreductase assessed as inhibition of cell growth incubated for 4 hrs under anoxic condition and measured after 5 days regrowth under aerobic condition; assay type: functional, cell-based; procedure, shortened: as §5
# [25] = Toxicity in NIH-III nude mouse xenografted with human HCT-116 cells expressing NfsA of Escherichia coli assessed as body weight loss at 1000 micromol/kg, ip BID measured on day 16; assay type: organism-based; settings: in vivo, 384 h, dose 1000 µmol/kg, time 16 day
# [26] = Toxicity in NIH-III nude mouse xenografted with human HCT-116 cells expressing NfsA of Escherichia coli assessed as body weight loss at 1000 micromol/kg, ip BID measured on day 6; assay type: organism-based; settings: in vivo, 144 h, at 1000 µmol/kg, time 6 day
# [27] = Toxicity in NIH-III nude mouse xenografted with human HCT-116 cells expressing NfsA of Escherichia coli assessed as body weight loss at 1000 micromol/kg, ip BID; assay type: organism-based; settings: in vivo, at 1000 µmol/kg
# [28] = Metabolic stability in mouse liver microsome assessed as half life in presence of NADPH by LC-MS/MS analysis; assay type: ADME; settings: liver microsomes
# Procedure, shortened: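 Male mouse hepatic microsomes incubated with prodrug for 30 min, with or without NADPH cofactor. Percentage of parent compound remaining tracked from triplicate incubations. Half-life estimated from this loss.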
SMILES,IC50 [1] [µM],Ratio IC50 [2],Ratio IC50 [3],IC50 [4] [µM],IC50 [5] [µM],IC50 [6] [µM],IC50 [7] [µM],IC50 [8] [µM],Ratio IC50 [9],logD [10],Ratio IC50 [11],fold change (FC) [12],fold change (FC) [13],Ratio IC50 [14],IC50 [15] [µM],IC50 [16] [µM],IC50 [17] [µM],Ratio IC50 [19],IC50 [23] [µM],IC50 [24] [µM],further results
CC(C)N1CCN(C(=O)c2cc(N(CCBr)CCBr)c(S(C)(=O)=O)cc2[N+](=O)[O-])CC1,69,0.9,462,61,59,53,0.287,0.132,1.2,1.9,206,1943,0.9,,,,,,,,
CCS(=O)(=O)c1cc([N+](=O)[O-])c(C(=O)N2CCN(C(C)C)CC2)cc1N(CCBr)CCBr,67,0.7,131,65,49,70,0.685,0.496,0.9,2.5,73,351,0.9,,,,,,,,
CN1CCN(C(=O)c2cc(N(CCBr)CCBr)c(S(C)(=O)=O)cc2[N+](=O)[O-])CC1,102,1,1146,102,98,70,0.154,0.089,1.5,1.4,636,1531,1.1,15,241,24,16,93,82,0.88,LCK [18]: 0.016; Ratio IC50 [20]: 6.6; IC50 [21]: 160 µM; LCK [22]: 2.3
CS(=O)(=O)OCCN(CCBr)c1c(C(=O)NCCO)cc([N+](=O)[O-])cc1[N+](=O)[O-],7.4,15,4125,66,114,1.1,0.048,0.016,60,1,2375,29,100500,7,19,2.5,2.7,293,41,0.14,Ratio IC50 [20]: 15; IC50 [21]: 38 µM
CN1CCN(C(=O)c2cc(N(CCBr)CCOS(C)(=O)=O)c(S(C)(=O)=O)cc2[N+](=O)[O-])CC1,,,,,,,,,,0.3,,,,12,561,23,47,87,139,1.6,LCK [18]: 0.016; Ratio IC50 [20]: 16; IC50 [21]: 368 µM; LCK [22]: 2.3
CCN1CCN(C(=O)c2cc(N(CCBr)CCBr)c(S(C)(=O)=O)cc2[N+](=O)[O-])CC1,71,1,740,77,71,49,0.175,0.104,1.6,1.7,406,825,1.2,16,164,21,10,82,54,0.66,Activity [25]: Non-Toxic; Activity [26]: <= 7%; LCK [18]: 0.016; Activity [27]: < 10%; half-life [28]: 6.05 min; Ratio IC50 [20]: 6.9; IC50 [21]: 145 µM; LCK [22]: 2.3
CCN1CCN(C(=O)c2cc(N(CCBr)CCOS(C)(=O)=O)c(S(C)(=O)=O)cc2[N+](=O)[O-])CC1 [CP-506],,,,,,,,,,0.6,,,,21,459,14,22,93,112,1.2,LCK [18]: 0.016; half-life [28]: 41.2 min; Ratio IC50 [20]: 21; IC50 [21]: 288 µM; LCK [22]: 2.3
CCN1CCN(C(=O)c2cc(N(CCBr)CCOS(C)(=O)=O)c(S(=O)(=O)CC)cc2[N+](=O)[O-])CC1,,,,,,,,,,1,,,,>20,> 300,18,15,44,122,2.8,LCK [18]: 0.016; LCK [22]: 2.3
CCS(=O)(=O)c1cc([N+](=O)[O-])c(C(=O)N2CCN(C)CC2)cc1N(CCBr)CCBr,58,1.5,359,83,85,73,0.546,0.231,1.1,2.2,156,709,1.1,,,,,,,,
CCN1CCN(C(=O)c2cc(N(CCBr)CCBr)c(S(=O)(=O)CC)cc2[N+](=O)[O-])CC1,54,1.2,511,95,67,62,0.552,0.186,1.5,2.1,121,5178,0.9,11,253,27,23,21,60,2.8,Activity [25]: Non-Toxic; Activity [26]: <= 7%; LCK [18]: 0.016; Activity [27]: < 10%; Ratio IC50 [20]: 5.3; IC50 [21]: 142 µM; LCK [22]: 2.3
